Data taken from ChEMBL document CHEMBL1154975, “Selective inducible microsomal prostaglandin E(2) synthase-1 (mPGES-1) inhibitors derived from an oxicam template” (Bioorg Med Chem Lett, 2010).

Tests used:
[1] = target: T1, Prostaglandin E synthase (Homo sapiens, UniProt O14684); test: Inhibition of human mPGES1 assessed as PGE2 level after 41 sec by ELISA
T1 sequence (O14684 whole entry): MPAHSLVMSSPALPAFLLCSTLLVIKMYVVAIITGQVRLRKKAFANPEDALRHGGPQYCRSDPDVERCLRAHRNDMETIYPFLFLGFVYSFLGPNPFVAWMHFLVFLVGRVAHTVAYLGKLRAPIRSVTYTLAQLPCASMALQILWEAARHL
Outline: (§1)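 Enzyme in 100 mM potassium phosphate pH 6.2 with 2.5 mM glutathione, compound added in DMSO. Reaction started with PGH2 (final 2 µM), stopped with 2.5 mM FeCl2, diluted 120-fold into ELISA buffer. PGE2 by ELISA against a standard curve. % control set between reference-inhibited and enzyme-only controls; IC50 by 4-parameter log fit of duplicate data.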

[2] = Inhibition of rat mPGES1
[3] = target: T2, Prostaglandin G/H synthase 2 (Homo sapiens, UniProt P35354); test: Inhibition of human COX2 in IL1-beta treated human FF cells assessed as blockade of SnCl2-mediated PGH2 to PGF2alpha conversion after 50 mins by ELISA; assay type: cell-based
T2 sequence (P35354 whole entry): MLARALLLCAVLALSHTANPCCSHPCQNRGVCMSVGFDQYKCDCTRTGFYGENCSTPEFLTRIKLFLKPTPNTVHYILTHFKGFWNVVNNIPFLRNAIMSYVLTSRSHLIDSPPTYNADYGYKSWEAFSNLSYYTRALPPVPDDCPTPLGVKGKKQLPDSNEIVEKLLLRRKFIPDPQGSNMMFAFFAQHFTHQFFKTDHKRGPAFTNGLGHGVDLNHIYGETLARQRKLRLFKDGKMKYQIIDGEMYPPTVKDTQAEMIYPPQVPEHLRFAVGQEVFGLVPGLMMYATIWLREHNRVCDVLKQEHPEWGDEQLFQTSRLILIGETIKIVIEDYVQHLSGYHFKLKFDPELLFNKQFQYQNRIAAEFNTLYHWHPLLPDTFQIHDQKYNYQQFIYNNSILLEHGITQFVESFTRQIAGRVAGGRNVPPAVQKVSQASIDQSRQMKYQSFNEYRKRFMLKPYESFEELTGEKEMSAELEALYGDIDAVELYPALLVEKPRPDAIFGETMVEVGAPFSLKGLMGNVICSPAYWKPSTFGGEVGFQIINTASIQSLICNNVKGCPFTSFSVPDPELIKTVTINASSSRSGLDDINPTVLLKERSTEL
Outline: (§2)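 Human fetal fibroblasts in DMEM/15% FBS at 37 °C, 5% CO2; after 20–24 h, stimulated 20–24 h with 1 ng/mL IL-1β, washed, compound 50 min in serum-free DMEM, then 10 µM arachidonic acid 10 min. PGE2 by ELISA. For PGF2α, SnCl2 added after compound for 10 min before arachidonic acid. IC50 from duplicate data.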

[4] = target: T1, Prostaglandin E synthase; test: Inhibition of human mPGES1 in IL1-beta treated human FF cells assessed as blockade of PGH2 to PGE2 conversion after 50 mins by ELISA; assay type: cell-based; outline: as §2
[5] = target: T3, Prostaglandin G/H synthase 1 (Homo sapiens, UniProt P23219); test: Inhibition of COX1
[6] = target: T2, Prostaglandin G/H synthase 2; test: Inhibition of human recombinant COX2
[7] = target: T3, Prostaglandin G/H synthase 1; test: Inhibition of human recombinant COX1
[8] = target: T4, Prostaglandin G/H synthase 2 (Homo sapiens) (UniProt P35354); test: Inhibition of COX2
T4 sequence (whole entry): T2 sequence (P35354 whole entry)

[9] = target: T1, Prostaglandin E synthase; test: Inhibition of mPGES1; outline: as §1
[10] = Aqueous solubility assessed as nitrogen content after 24 hrs; assay type: physicochemical
Outline: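 Test compound from 30 mM DMSO stock diluted into 50 mM sodium phosphate buffer at the indicated pH (final 2% DMSO). Shaken 24 h at room temperature (23–25 °C), vacuum filtered. Filtrate nitrogen measured by chemiluminescent nitrogen detection; concentration derived from nitrogen count in molecular formula, reported in µg/mL and µM.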

[11] = target: T2, Prostaglandin G/H synthase 2; test: Inhibition of human COX2 in IL-1-beta-stimulated human RASF cells assessed as PGF2alpha levels after 50 mins by ELISA; assay type: cell-based
Outline: (§3)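 RA synovial fibroblasts cultured 3 days in DMEM/10% FBS, then 24 h with 1 ng/mL IL-1β in DMEM/1% FBS. Washed; compound (1% Me2SO final) 50 min, then 10 µM arachidonic acid 10 min at 37 °C. For PGF2α, 2 mg/mL SnCl2 added 40 min after compound. Prostanoids in conditioned media by ELISA.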

[12] = target: T1, Prostaglandin E synthase; test: Inhibition of human mPGES1 in IL-1-beta-stimulated human RASF cells assessed as blockade of PGH2 to PGE2 conversion after 50 mins by ELISA; assay type: cell-based; outline: as §3
[13] = target: T5, Thromboxane-A synthase (Homo sapiens, UniProt P24557); test: Inhibition of human thromboxane A synthase in IL-1-beta-stimulated human RASF cells assessed as TXB2 levels after 50 mins by ELISA; assay type: cell-based
T5 sequence (P24557 whole entry): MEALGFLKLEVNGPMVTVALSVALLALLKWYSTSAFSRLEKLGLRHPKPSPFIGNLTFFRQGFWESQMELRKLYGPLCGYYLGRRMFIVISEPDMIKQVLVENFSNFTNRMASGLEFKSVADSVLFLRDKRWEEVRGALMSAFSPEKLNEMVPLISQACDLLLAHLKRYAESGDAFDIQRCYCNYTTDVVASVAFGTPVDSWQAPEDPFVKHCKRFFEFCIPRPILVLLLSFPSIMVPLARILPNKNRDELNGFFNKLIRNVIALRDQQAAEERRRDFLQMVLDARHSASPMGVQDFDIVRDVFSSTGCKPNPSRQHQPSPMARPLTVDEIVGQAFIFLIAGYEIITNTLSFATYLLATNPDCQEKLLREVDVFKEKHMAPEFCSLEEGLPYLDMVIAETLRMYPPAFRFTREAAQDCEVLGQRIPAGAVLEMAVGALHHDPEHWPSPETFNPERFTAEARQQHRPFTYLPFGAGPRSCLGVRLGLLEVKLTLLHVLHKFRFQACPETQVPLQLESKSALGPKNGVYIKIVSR

[14] = target: T6, Prostacyclin synthase (Homo sapiens, UniProt Q16647); test: Inhibition of human prostacyclin synthase in IL-1-beta-stimulated human RASF cells assessed as PGF1alpha levels after 50 mins by ELISA; assay type: cell-based; outline: as §3
T6 sequence (Q16647 whole entry): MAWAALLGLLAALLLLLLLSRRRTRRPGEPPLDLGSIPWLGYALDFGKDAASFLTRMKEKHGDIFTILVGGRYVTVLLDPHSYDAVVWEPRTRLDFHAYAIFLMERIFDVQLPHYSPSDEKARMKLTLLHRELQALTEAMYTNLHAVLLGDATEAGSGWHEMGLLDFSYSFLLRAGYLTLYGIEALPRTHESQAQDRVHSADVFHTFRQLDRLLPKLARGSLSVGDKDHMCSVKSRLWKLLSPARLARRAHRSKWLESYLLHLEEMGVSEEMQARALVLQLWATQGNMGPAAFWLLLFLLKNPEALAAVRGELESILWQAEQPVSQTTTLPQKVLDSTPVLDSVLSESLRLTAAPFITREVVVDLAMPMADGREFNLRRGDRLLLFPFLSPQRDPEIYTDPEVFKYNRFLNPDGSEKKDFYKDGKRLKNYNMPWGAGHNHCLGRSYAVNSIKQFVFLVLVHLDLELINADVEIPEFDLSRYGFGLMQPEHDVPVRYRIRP

[15] = target: T1, Prostaglandin E synthase; test: Inhibition of human mPGES1 in […] assessed as PGE2 level after 24 hrs by ELISA; assay type: tissue-based, Blood; conditions: in the assay text read “by ELISA” for “after 24 hrs by ELISA”
Outline: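 Heparinized healthy-donor human whole blood (100 µL/well) mixed with 10⁵ 1483 head-and-neck carcinoma cells, compound 15 min at 37 °C, then 30 µM arachidonic acid 10 min. Centrifuged 930 g 10 min; plasma PGE2 by ELISA.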

T3 sequence (P23219 whole entry): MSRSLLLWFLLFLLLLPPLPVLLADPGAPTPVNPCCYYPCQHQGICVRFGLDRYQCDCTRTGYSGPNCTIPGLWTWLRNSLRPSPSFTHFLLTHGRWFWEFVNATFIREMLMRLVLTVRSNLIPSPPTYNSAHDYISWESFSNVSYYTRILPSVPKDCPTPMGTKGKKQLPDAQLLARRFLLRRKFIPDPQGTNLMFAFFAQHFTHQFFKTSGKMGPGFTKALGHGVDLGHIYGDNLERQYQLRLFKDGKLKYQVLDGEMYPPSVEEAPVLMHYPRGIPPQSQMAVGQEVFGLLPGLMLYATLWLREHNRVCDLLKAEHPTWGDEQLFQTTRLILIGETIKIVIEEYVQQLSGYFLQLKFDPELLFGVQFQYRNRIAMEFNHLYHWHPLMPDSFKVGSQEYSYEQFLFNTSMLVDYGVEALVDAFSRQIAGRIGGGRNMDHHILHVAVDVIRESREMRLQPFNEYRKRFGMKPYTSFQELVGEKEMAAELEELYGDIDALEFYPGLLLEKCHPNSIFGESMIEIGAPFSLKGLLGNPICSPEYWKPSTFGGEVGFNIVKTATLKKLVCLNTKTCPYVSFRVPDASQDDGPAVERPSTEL

Compound	IC50 [1] [µM]	IC50 [3] [µM]	IC50 [4] [µM]	also measured
CC(C)c1ccc2c(c1)c(SC(C)(C)C)c(CC(C)(C)C(=O)O)n2Cc1ccc(Cl)cc1				IC50 [2]: 3.2 µM
CN1C(C(=O)Nc2ccc(-c3ccc(Cl)c(Cl)c3)cc2)=C(O)c2ccccc2S1(=O)=O	0.28		2.04	
O=C(Nc1ccc(-c2ccc(Cl)cc2)cc1)C1=C(O)c2ccccc2S(=O)(=O)N1	0.29	33.7	1.45	
O=C(CNS(=O)(=O)c1ccccc1CO)Nc1ccc(-c2ccc(Cl)c(Cl)c2)cc1	29.6			
O=C(Nc1ccc(-c2ccc(Cl)cc2Cl)cn1)C1=C(O)c2ccccc2S(=O)(=O)N1	11.7			
O=C(Nc1ccc(-c2cccc(Cl)c2)cc1)C1=C(O)c2ccccc2S(=O)(=O)N1	0.86	74.7	3.44	
Fc1cccc(Cl)c1-c1nc(-c2ccc(C#Cc3ccc(C(F)(F)F)cc3)nc2)c(Br)[nH]1				IC50 [9]: 0.0008 µM
Cc1ccc(-c2ccc(NC(=O)C3=C(O)c4ccccc4S(=O)(=O)N3)cc2)cc1	< 0.07	> 100	2.24	
O=C(Nc1ccc(-c2cccc(Cl)c2Cl)cc1)C1=C(O)c2ccccc2S(=O)(=O)N1	0.038	44.4	< 0.92	
O=C(Nc1ccccc1CCc1ccc(Cl)c(Cl)c1)C1=C(O)c2ccccc2S(=O)(=O)C1	1.68	> 90	3.4	
N#Cc1ccc(-c2ccc(NC(=O)C3=C(O)c4ccccc4S(=O)(=O)N3)cc2)cc1	3.96			
COc1ccc(-c2ccc(NC(=O)C3=C(O)c4ccccc4S(=O)(=O)N3)cc2)cc1OC	32.2			
O=C(Nc1ccc(-c2ccc(Cl)c(Cl)c2)nc1)C1=C(O)c2ccccc2S(=O)(=O)N1	0.16	33.7	0.69	
O=C(Nc1ccc(-c2ccc(Cl)c(Cl)c2)cc1)C1=C(O)c2cc(O)ccc2S(=O)(=O)N1	0.098	> 100	1.45	

Second part, led by results:

IC50 [1] [µM]	IC50 [3] [µM]	IC50 [4] [µM]	Compound	also measured
65.6			O=C(Nc1ccc(-c2ccc(Cl)c(Cl)c2)cn1)C1=C(O)c2ccccc2S(=O)(=O)N1	
0.53	70	6.73	O=C(Nc1ccc(Oc2ccc(Cl)cc2)cc1)C1=C(O)c2ccccc2S(=O)(=O)N1	
0.11	95.6	1.14	O=C(Nc1ccc(C(=O)c2ccc(Cl)cc2)c(Cl)c1)C1=C(O)c2ccccc2S(=O)(=O)N1	
1	94.7	6.59	Cc1cccc(-c2ccc(NC(=O)C3=C(O)c4ccccc4S(=O)(=O)N3)cc2)c1C	
0.11	> 68	0.46	O=C(Nc1ccc(CCc2ccc(Cl)c(Cl)c2)cc1)C1=C(O)c2ccccc2S(=O)(=O)N1	INH [5]: > 50 µM; IC50 [6]: 467 µM; IC50 [7]: 489 µM; INH [8]: > 50 µM
3.13	92.6	6.73	O=C(Nc1ccc(-c2ccccc2)cc1)C1=C(O)c2ccccc2S(=O)(=O)N1	
0.19	> 100	0.67	O=C(Nc1ccc(-c2ccc(Cl)c(Cl)c2)cc1)C1NS(=O)(=O)c2ccccc2C1O (stereo unspecified)	IC50 [6]: > 50 µM; IC50 [7]: > 50 µM
3.91	95.3	2.16	O=C(Nc1cccc(C(=O)c2ccc(Cl)cc2)c1)C1=C(O)c2ccccc2S(=O)(=O)N1	
0.69	> 100	1.29	COc1ccc2c(c1)C(O)=C(C(=O)Nc1ccc(-c3ccc(Cl)c(Cl)c3)cc1)NS2(=O)=O	
0.18			O=C(Nc1ccc(-c2ccc(Cl)c(Cl)c2)cc1)C1=C(O)c2ccc(O)cc2S(=O)(=O)N1	
12.7			O=C(Nc1ccc(-c2ccc(Cl)nc2)cc1)C1=C(O)c2ccccc2S(=O)(=O)N1	
0.016	> 100	0.42	O=C(Nc1ccc(-c2ccc(Cl)c(Cl)c2)cc1)C1=C(O)c2ccccc2S(=O)(=O)N1	solubility at 24 h [10]: < 3 µM; IC50 [11]: > 100 µM; IC50 [12]: 0.5 µM; IC50 [6]: 263 µM; IC50 [13]: > 100 µM; IC50 [14]: > 100 µM; IC50 [15]: 5 µM; IC50 [7]: 118 µM
0.043	> 74.8	< 0.76	O=C(Nc1ccc(-c2ccc(Cl)cc2Cl)cc1)C1=C(O)c2ccccc2S(=O)(=O)N1	
3.05			COc1ccc2c(c1)S(=O)(=O)NC(C(=O)Nc1ccc(-c3ccc(Cl)c(Cl)c3)cc1)=C2O	
0.15	> 100	4.24	O=C(Nc1ccc(Nc2ccc(Cl)cc2)cc1)C1=C(O)c2ccccc2S(=O)(=O)N1	
< 0.026	> 57.7	< 0.75	Cc1ccc(-c2ccc(NC(=O)C3=C(O)c4ccccc4S(=O)(=O)N3)cc2)cc1C	
5.76	> 100	37.6	O=C(CNS(=O)(=O)c1ccccc1C(=O)O)Nc1ccc(-c2ccc(Cl)c(Cl)c2)cc1	
